Compound activity (PubChem)
GRK2 inh – human GRK2 inhibition via aptamer displacement | P25098 | bead flow cytometry, FAM-aptamer displacement from GRK2 | inhibition of aptamer binding, % at 10 µM | 0.59% of 330,000 active;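 active = inhibition of aptamer binding above 40%, roughly 3 SD of noise, on plates passing a quality check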;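 also: median bead fluorescence of bound FAM aptamer so fluorescent compounds give negative values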
SR-BI uptake up – activators of SR-BI mediated HDL lipid uptake; CHO ldlA[mSR-BI] cells, DiI-HDL uptake fluorescence, 3 h; 100 = double the neutral-control signal; activation, % at 12.5 µM; 0.096% of 320,000 active; AID 504775;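 active = mean replicate activation of at least 60% and every replicate at or above 60%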
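Material: SR-BI-overexpressing, LDLR-lacking CHO cells; schedule: compound exposure 3 h, 37 °C; reagent: DiI-labelled HDL at 10 µg/mL final; technique: bottom-read fluorescence, 550/595 nm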
SR-BI DiI inh – mouse SR-BI HDL lipid transfer inhibition. Q61009. ldlA[mSR-BI] CHO cells, DiI-HDL uptake fluorescence, 3 h. inhibition, % at 12.5 µM. 0.96% of 320,000 active;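 active = mean replicate inhibition of at least 70% and a set share of replicates each scoring 70 or more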
Rin1 Abl inh – inhibitors of human Rin1-Abl protein interaction. P00519+Q13671. TR-FRET Rin1/Abl binding, biochemical. inhibition, % at 7.35 µM. 0.4% of 360,000 active. AID 588664; in the data active = inhibition above about 5%, passing the limit was not always enough
GRK2 inh confirm – human GRK2 inhibition confirmation, cherry pick 1; shares compounds with GRK2 inh; bead-bound GRK2, FAM-aptamer displacement, flow cytometry; aptamer displacement, % at 10 µM; 4% of 2,000 active; AID 504451;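 active = aptamer displacement above 40%, near three times the noise of non-fluorescent compounds, on plates passing quality checks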;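 also: negative values mostly reflect intrinsic compound fluorescence rather than true enhancement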
Aptamer quench SP – aptamer fluorescence quenching in GRK2 counter-screen; shares compounds with GRK2 inh; Carboxyfluorescein RNA aptamer on beads, flow cytometry quenching; hits give low values; fluorescence response (% of DMSO), % at 10 µM; 2,000 tested, under 10 active;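 active = compounds that quench the bead-bound fluorescent RNA probe, cutting fluorescence to under half of the solvent control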;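 also: counterscreen run without GRK2 so only probe quenching by compound is measured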
GRK2 confirm 2 – confirmation of human GRK2 inhibitors binding RNA aptamer site; shares compounds with GRK2 inh; bead-bound GRK2, FAM-aptamer displacement, flow cytometry; inhibition of aptamer binding, % at 10 µM; 360 tested, under 10 active;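 active = inhibition of aptamer binding above 40%, about triple the noise seen with nonglowing compounds, on plates passing quality control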;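 also: negative values mostly come from compounds that fluoresce themselves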
FAM quench CP2 – quenches fluorescent RNA aptamer, GRK2 hit artifact | shares compounds with GRK2 inh | carboxyfluorescein RNA aptamer beads, flow cytometry quenching; hits give low values | fluorescence response vs DMSO, % at 10 µM | 360 tested, under 10 active | AID 588494;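 active = response vs DMSO under 50%, meaning signal dropped by over half, treated as fluorescence quencher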;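 also: labelled aptamer on streptavidin beads without GRK2 as a quench counter-screen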
Of the large screens only hits and unclear results are named; the others gave an inactive call (follow-up assays come after a bar, where shown). Only some compounds are listed: those with a hit (about 1.9% of all), similar ones and a draw of the others.

C=CCn1cccc(C(=O)Nc2ccc(OC)c(Cl)c2)c1=O	none
CC(C(=O)N1CCOCCOCCOCC1)N1C(=O)c2ccccc2C1=O (stereo not drawn)	GRK2 inh 86 | GRK2 inh confirm inactive | Aptamer quench SP inactive
CC1(C)N([O-])c2cc([N+](=O)[O-])ccc2[N+]1=O	GRK2 inh 68.0 (no result: SR-BI uptake up, SR-BI DiI inh, Rin1 Abl inh) | GRK2 inh confirm inactive | Aptamer quench SP inactive
O=C(O)CC/C(=N/NC(=O)CNC(=O)C(c1ccccc1)c1ccccc1)c1ccccc1	GRK2 inh 90.0 (no result: SR-BI uptake up, SR-BI DiI inh) | GRK2 inh confirm inactive | Aptamer quench SP inactive
CCNC(=S)Nc1cccc([N+](=O)[O-])c1	none (no result: SR-BI uptake up, SR-BI DiI inh, Rin1 Abl inh)
Cc1ccc(/C=C2\SC(=S)N(C3CCS(=O)(=O)C3)C2=O)o1 (stereo not drawn)	GRK2 inh 43 | GRK2 inh confirm inactive | Aptamer quench SP inactive
O=C(Nc1cc(C(F)(F)F)ccc1Cl)c1ccc(NC(=O)C(F)(F)F)cc1	none
COc1ccc2oc(-c3ccc(NC(=O)c4ccc(N5CCOCC5)c([N+](=O)[O-])c4)cc3)nc2c1	none
CC(C)Cc1nc2oc3c(=O)[nH]cnc3c2c2c1CCC2	GRK2 inh 93.0 | GRK2 inh confirm inactive | Aptamer quench SP inactive
O=C(Cc1ccccc1)Nc1ccc2c(c1)C(=O)N(CC1CCCO1)C2=O (stereo not drawn)	GRK2 inh 100.0 | GRK2 inh confirm inactive | Aptamer quench SP inactive
O=C(Cc1ccc(-n2cccc2)cc1)NC1CCCCC1	GRK2 inh 45.0 | GRK2 inh confirm inactive | Aptamer quench SP inactive
COc1ccc(/C=C2\CCCc3c2nc2ccccc2c3C(=O)O)cc1OC	none (no result: SR-BI uptake up, SR-BI DiI inh, Rin1 Abl inh)
Cc1ccc2c(c1)c1nnc(SCC(=O)N3CCN(c4ccc(F)cc4)CC3)nc1n2CC(=O)O	GRK2 inh 100.0 | GRK2 confirm 2 inactive | FAM quench CP2 inactive
CN(CC(=O)Nc1cccc(F)c1)C(=O)c1ccc(N2C(=O)c3ccccc3C2=O)cc1	none | GRK2 inh confirm inactive | Aptamer quench SP inactive
COC(=O)c1cccc(NC(=O)c2ccccc2)c1	none
CCOCc1c(C(=O)Nc2ccccc2N2CCN(C)CC2)oc2ccccc12	none (no result: GRK2 inh)
COC(=O)c1ccc(S(=O)(=O)NCc2ccco2)o1	GRK2 inh 47.0 | GRK2 inh confirm inactive | Aptamer quench SP inactive
O=C(Cn1cc(COc2ccc(Br)cc2[N+](=O)[O-])nn1)c1ccc(O)cc1	none (no result: GRK2 inh)
O=[N+]([O-])c1ccc2nc(SCc3cn4cccnc4n3)[nH]c2c1	GRK2 inh 89.0 (no result: SR-BI uptake up, SR-BI DiI inh) | GRK2 inh confirm inactive | Aptamer quench SP inactive
Cn1cc(-c2coc3c(C(=O)NCc4cccnc4)cccc23)cn1	none (no result: GRK2 inh, SR-BI uptake up, SR-BI DiI inh)
O=C(COc1cccnc1[N+](=O)[O-])NC1CCS(=O)(=O)C1 (stereo not drawn)	GRK2 inh 70 | GRK2 confirm 2 inactive | FAM quench CP2 inactive
Cc1cc(C)c2c(c1)C1(OCCO1)C(=O)N2	none | GRK2 inh confirm inactive | Aptamer quench SP inactive
COc1ccc(-c2nc(CNS(=O)(=O)c3ccc(OC)c(OC)c3)cs2)cc1	GRK2 inh 84.0 | GRK2 inh confirm inactive | Aptamer quench SP inactive
Cc1cccc2cc(C#N)c(N3CCC(O)CC3)nc12	none
CCS(=O)(=O)c1ccc(O)c(NC(=O)c2ccc(S(=O)(=O)N3CCCCCC3)cc2)c1	none
O=C(COC(=O)CNS(=O)(=O)c1ccc(Cl)cc1)NC1CCCCC1	none (no result: GRK2 inh)
O=C(CC[C@H]1O[C@@H](n2ccc(=O)[nH]c2=O)[C@H](O)[C@@H]1O)N[C@@H](Cc1ccccc1)C(=O)NCC1CCCCC1	none (no result: GRK2 inh, SR-BI uptake up, SR-BI DiI inh)
Cc1cc(=O)n2nc(N3CCCC(C(=O)NCc4ccccc4Cl)C3)sc2n1 (stereo not drawn)	none | GRK2 inh confirm inactive | Aptamer quench SP inactive
